Assays:
Assay type in all cases: functional
Rattus norvegicus [1] = assay: In vivo inhibition of PAF induced hypotension in rats after intravenous administration.; settings: read-out: ID50 (the source's name)
Method in brief: (§1)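 Male Sprague-Dawley rats (180–220 g) were anesthetized with pentobarbital (50 mg/kg ip), with carotid blood pressure recorded. Compound was given iv in saline (1 mL/kg) via a femoral vein 3 min before PAF (0.5 µg/kg iv). Controls received vehicle. Percent inhibition of hypotension versus controls gave ID50 by linear regression over ≥4 doses, each the mean of ≥2 experiments.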

Oryctolagus cuniculus = organism: Oryctolagus cuniculus; assay: In vitro inhibition of platelet aggregation (rabbit) induced by PAF
Method in brief: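 Aggregation of platelet-rich plasma, obtained by spinning blood at 250 g for 10 min at 4 °C. The PRP was diluted with platelet-poor plasma (3000 g, 10 min) to […]. Aggregation was triggered with C18-PAF at 1.5 × 10⁻⁸ M and read on an aggregometer. IC50 was taken by linear regression from one curve of ≥4 concentrations, each the mean of 1–3 experiments.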

Rattus norvegicus [2] = assay: In vivo inhibition of PAF induced hypotension in rats after intravenous administration; settings: read-out: ID50 (the source's name); method in brief: as §1

| Compound | IC50 (Oryctolagus cuniculus; Oryctolagus cuniculus) | ED50 (Rattus norvegicus [1]) | IC50 (Oryctolagus cuniculus) | ED50 (Rattus norvegicus [2]) |
| --- | --- | --- | --- | --- |
| CCCCCCCCCCCCCCCNC(=O)OCC1CCC(COC(=O)N(Cc2cccc[n+]2CC)C(C)=O)O1.[I-] (centres undefined) | 72 nM | 0.098 mg/kg | – | – |
| CCCCCCCCCCCCCCCNC(=O)OCC1OCC(COC(=O)N(Cc2cccc[n+]2CC)C(C)=O)O1.[I-] (centres undefined) | 26 nM | 0.11 mg/kg | – | – |
| CC[n+]1ccccc1CN(C(C)=O)C(=O)OCCOCCOC(=O)C(C)(C)C.[I-] | 1700 nM | > 5 mg/kg | – | – |
| CCCCCCCCCCCCCCCCCNC(=O)OCCSCCOC(=O)N(Cc1cccc[n+]1CC)C(=O)C(C)(C)C.[I-] | 150 nM | 0.33 mg/kg | – | – |
| CCCCCCCCCCCCCCCNC(=O)OCCOCCOC(=O)N(Cc1cccc[n+]1CCC)C(C)=O | 230 nM | – | – | – |
| CCCCCCCCCCCCCCCCCNC(=O)OCCSCCOC(=O)N(Cc1cccc[n+]1CC)C(=O)OCC.[I-] | 18 nM | 0.028 mg/kg | – | – |
| CCCCCCCCCCCCCCCCCCCCCCOC(=O)N(Cc1cccc[n+]1CC)C(C)=O.[I-] | 1400 nM | 0.53 mg/kg | – | – |
| CCCCCCCCCCCCCCCNC(=O)OCCOCCOC(=O)N(Cc1cccc[n+]1CC)C(=O)OCC | 23 nM | – | – | – |
| CCCCCCCCCCCCCCCCCCOCCOCCOC(=O)N(Cc1cccc[n+]1CC)C(C)=O.[I-] | 22 nM | 0.024 mg/kg | – | – |
| CCCCCCCCCCCCCCCCCNC(=O)OCCSCCOC(=O)N(Cc1cccc[n+]1CC)C(=O)CCCCCCCCCCCCCCC.[I-] | 8700 nM | > 5 mg/kg | – | – |
| CCCCCCCCCCCCCCCNC(=O)OCCOCCOC(=O)N(Cc1cccc[n+]1CC)C(C)=O | 22 nM | – | – | – |
| CCCCCCCCCCCCCCCNC(=O)OCCCCCOC(=O)N(Cc1cccc[n+]1CC)C(C)=O | 24 nM | – | – | – |
| CCCCCCCCCCCCCCCNC(=O)OCCOCCOC(=O)CCCCC[n+]1ccsc1.Cc1ccc(S(=O)(=O)[O-])cc1 | 12000 nM | > 5 mg/kg | – | – |
| CCCCCCCCCCCCCCCCCCOC(=O)N(Cc1cccc[n+]1CC)C(C)=O.[I-] | 870 nM | 0.17 mg/kg | – | – |
| CC[n+]1ccccc1CN(C(C)=O)C(=O)OCCOCCOC(=O)NCC1CCCCC1 | 2000 nM | – | – | – |
| CCCCCCCCCCCCCCCCCCCCOC(=O)N(Cc1cccc[n+]1CC)C(C)=O.[I-] | 160 nM | 0.33 mg/kg | – | – |
| CCCCCCCCCCCCCCCCCNC(=O)OCCOCCOC(=O)N(Cc1cccc[n+]1C)C(C)=O | 55 nM | – | – | – |
| CCCCCCCCCCCCCCCCCCNC(=O)OCC(COC(=O)N(Cc1cccc[n+]1CC)C(C)=O)OC.[I-] (centres undefined) | – | 0.011 mg/kg | 11 nM | – |
| CCCCCCCCCCCCCCCCCNC(=O)OCCSCCOC(=O)N(Cc1cccc[n+]1CC)C(C)=O [listing 1 of 3 here] | – | – | 12 nM | – |
| CCCCCCCCCCCCCCCCCNC(=O)OCCSCCOC(=O)N(Cc1cccc[n+]1CC)C(C)=O [listing 2 of 3 here] | – | – | 8.6 nM | – |
| CCCCCCCCCCCCCCCCCNC(=O)OCCSCCOC(=O)N(Cc1cccc[n+]1CC)C(C)=O [listing 3 of 3 here] | – | – | 5.6 nM | – |
| CCCCCCCCCCCCCCCCCNC(=O)OCC[S+]([O-])CCOC(=O)N(Cc1cccc[n+]1CC)C(C)=O.[I-] (centres undefined) | 27 nM | 0.025 mg/kg | – | – |
| CC[n+]1ccccc1CN(C(C)=O)C(=O)OCCOCCOC(=O)NCCCc1ccccc1 | 1300 nM | – | – | – |
| CCCCCCCCCCCCCCCCCCNC(=O)OCCCOC(=O)N(Cc1cccc[n+]1CC)C(C)=O.[I-] | 23 nM | 0.02 mg/kg | – | – |
| CCOC(=O)N(Cc1cccc[n+]1CC)C(C)=O.[I-] | 24000 nM | > 5 mg/kg | – | – |
| CCSCCOC(=O)N(Cc1cccc[n+]1CC)C(C)=O.[I-] | 190 nM | 0.37 mg/kg | – | – |

The remaining compounds from weak to strong by IC50 (Oryctolagus cuniculus; Oryctolagus cuniculus), led by results:

| IC50 (Oryctolagus cuniculus; Oryctolagus cuniculus) | Compound | ED50 (Rattus norvegicus [1]) | IC50 (Oryctolagus cuniculus) | ED50 (Rattus norvegicus [2]) |
| --- | --- | --- | --- | --- |
| 18 nM | CCCCCCCCCCCCCCCCCCNC(=O)OCCOCCOC(=O)N(Cc1cccc[n+]1CC)C(C)=O.[I-] | 0.019 mg/kg | – | – |
| 17 nM | CCCCCCCCCCCCCCCCCNC(=O)OCCOCCOC(=O)N(Cc1cccc[n+]1CC)C(C)=O | – | – | – |
| 15 nM | CCCCCCCCCCCCCCCCCCOCCSCCOC(=O)N(Cc1cccc[n+]1CC)C(C)=O | – | – | – |
| 14 nM | CCCCCCCCCCCCCCCCNC(=O)OCCSCCOC(=O)N(Cc1cccc[n+]1CC)C(C)=O.[I-] | 0.01 mg/kg | – | – |
| 12 nM | CCCCCCCCCCCCCCCNC(=O)OCCOCCOCCOC(=O)N(Cc1cccc[n+]1CC)C(C)=O.[I-] | 0.028 mg/kg | – | – |
| 12 nM | CCCCCCCCCCCCCCCCCCNC(=O)OCC(COC(=O)N(Cc1cccc[n+]1CC)C(C)=O)OC.[Cl-] (centres undefined) [CV-6209] | – | – | 0.0078 mg/kg |
| 11 nM | CCCCCCCCCCCCCCCCCNC(=O)OCCS(=O)(=O)CCOC(=O)N(Cc1cccc[n+]1CC)C(C)=O.[I-] | 0.019 mg/kg | – | – |
| 9.1 nM | CCCCCCCCCCCCCCCCCNC(=O)OCCSCCOC(=O)N(Cc1cccc[n+]1CC)C(=O)c1ccccc1OC.[I-] | 0.019 mg/kg | – | – |
| 8.8 nM | CCCCCCCCCCCCCCCCCNC(=O)OCCOCCOC(=O)N(Cc1cccc[n+]1CC)C(=O)OCC | – | – | – |
| 8.4 nM | CCCCCCCCCCCCCCCNC(=O)OCCSCCOC(=O)N(Cc1cccc[n+]1CC)C(C)=O.[I-] | 0.04 mg/kg | – | – |
| 7.5 nM | CCCCCCCCCCCCCCCNC(=O)OCC1COC(COC(=O)N(Cc2cccc[n+]2CC)C(C)=O)O1.[I-] (centres undefined) | 0.085 mg/kg | – | – |
| 5.9 nM | CCCCCCCCCCCCCCCCCCNC(=O)OCCSCCOC(=O)N(Cc1cccc[n+]1CC)C(C)=O.[I-] | 0.015 mg/kg | – | – |
| 5.1 nM | CCCCCCCCCCCCCCCCOCCSCCOC(=O)N(Cc1cccc[n+]1CC)C(C)=O | – | – | – |

From ChEMBL document CHEMBL1125800, “Design of potent linear PAF antagonists” (J Med Chem, 1991)
